Data: ChEMBL document CHEMBL1139079, “Synthesis and HIV-1 integrase inhibitory activity of spiroundecane(ene) derivatives” (Bioorg Med Chem Lett, 2007)
Active and inactive are the calls of the source. No cut-off for these calls is given here.

How the values were obtained:
[1] = target: T1, Human immunodeficiency virus type 1 integrase (Human immunodeficiency virus 1, UniProt Q7ZJM1); experiment: (§1) Inhibition of recombinant HIV1 integrase 3'-end processing activity
Method in brief: (§2)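 Recombinant HIV-1 integrase with a 21 bp duplex substrate, 5'-[32P]-labelled. 3'-processing read as release of the terminal dinucleotide; strand transfer read as DNA products longer than the starting substrate. Products resolved by PAGE. IC50 given as mean and standard deviation of at least three independent experiments.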

[2] = target: T1, Human immunodeficiency virus type 1 integrase; experiment: (§3) Inhibition of recombinant HIV1 integrase strand transfer activity; method in brief: as §2
[3] = target: T1, Human immunodeficiency virus type 1 integrase; experiment: Inhibition of recombinant HIV1 integrase mediated-disintegration activity
Method in brief: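 Reverse of strand transfer, run with recombinant HIV-1 integrase on a Y-oligomer substrate carrying a 5'-[32P] label. Cleavage of the 34-mer strand releases a radiolabelled 19-bp oligonucleotide, which was detected by PAGE after reactions over a range of drug concentrations. IC50 derived from the gel analysis.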

[4] = Cytotoxicity against MT2 cells; format: cell-based; conditions: human
[5] = target: Human immunodeficiency virus type 1 integrase (Human immunodeficiency virus 1) (UniProt Q7ZJM1); experiment: as §1; method in brief: as §2
[6] = target: Human immunodeficiency virus type 1 integrase (Human immunodeficiency virus 1) (UniProt Q7ZJM1); experiment: as §3; method in brief: as §2

T1 sequence (Q7ZJM1 whole entry): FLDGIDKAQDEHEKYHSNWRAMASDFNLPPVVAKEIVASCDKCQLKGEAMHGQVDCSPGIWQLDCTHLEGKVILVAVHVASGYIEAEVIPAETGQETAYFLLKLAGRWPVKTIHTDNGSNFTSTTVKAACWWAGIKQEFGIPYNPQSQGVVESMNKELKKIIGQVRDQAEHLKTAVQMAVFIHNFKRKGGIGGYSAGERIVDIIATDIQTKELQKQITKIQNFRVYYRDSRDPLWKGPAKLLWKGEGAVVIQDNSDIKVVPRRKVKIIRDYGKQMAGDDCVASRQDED
Human immunodeficiency virus type 1 integrase (Human immunodeficiency virus 1), sequence (Q7ZJM1 as listed by the source): as the sequence (Q7ZJM1 whole entry) above

Compound | IC50 [1] [µM] | IC50 [2] [µM] | IC50 [3] [µM] | Activity [5] | Activity [6] | CC50 [4] [µM]
CC1(C)OC(=O)C2(C(=O)O1)[C@@H](c1ccco1)CC(=O)C[C@H]2c1c[nH]c2ccccc12 | 11.1 | 9.6 | 19.2 | – | – | > 111
COc1cccc([C@@H]2CC(=O)C[C@H](c3ccco3)C23C(=O)OC(C)(C)OC3=O)c1OC | 44.8 | 44.2 | – | – | – | > 111
CC1(C)OC(=O)C2(C(=O)O1)[C@@H](c1ccco1)CC(=O)C[C@H]2c1ccc(Br)cc1 | – | – | – | inactive | inactive | > 111
COc1ccc([C@@H]2CC(=O)C[C@H](c3ccco3)C23C(=O)OC(C)(C)OC3=O)c(C)c1 | – | – | – | inactive | inactive | > 111
COc1ccc([C@@H]2CC(=O)C[C@H](c3ccco3)C23C(=O)OC(C)(C)OC3=O)cc1 | 130 | 36.3 | – | – | – | > 111
COc1ccc([C@H]2CC(=O)CCC23C(=O)OC(C)(C)OC3=O)cc1 | 142 | 97.5 | – | – | – | > 111
COc1ccc([C@@H]2CC(=O)C[C@H](c3ccco3)C23C(=O)OC(C)(C)OC3=O)cc1OC | 111 | 91.5 | – | – | – | > 111
COc1ccc([C@@H]2CC(=O)C[C@H](c3ccccc3OC)C23C(=O)OC(C)(C)OC3=O)cc1O | – | – | – | inactive | inactive | > 111
CC1(C)OC(=O)C2(C(=O)O1)[C@@H](c1ccco1)CC(=O)C[C@H]2c1ccccc1 | 141 | 132 | – | – | – | > 111
CC1(C)OC(=O)C2(C(=O)O1)[C@@H](c1ccco1)CC(=O)C[C@H]2c1ccccc1Cl | – | – | – | inactive | inactive | > 111

Further lines, with some results ahead:

IC50 [1] [µM] | IC50 [2] [µM] | IC50 [3] [µM] | Activity [5] | Activity [6] | Compound | CC50 [4] [µM]
67.8 | 43.8 | 213 | – | – | CCOC(=O)C1=C(O)CCC2(C(=O)OC(C)(C)OC2=O)[C@H]1c1ccco1 | > 111
– | – | – | inactive | inactive | COc1ccc([C@@H]2CC(=O)C[C@H](c3ccco3)C23C(=O)OC(C)(C)OC3=O)cc1O | > 111
– | – | – | inactive | inactive | CC1(C)OC(=O)C2(C(=O)O1)[C@@H](c1ccco1)CC(=O)C[C@H]2c1ccc(F)cc1 | > 111
– | 281 | – | inactive | – | CCOC(=O)C1=C(O)CCC2(C(=O)OC(C)(C)OC2=O)[C@H]1c1ccccc1OC | > 111
32.9 | 17.6 | 81.4 | – | – | CC1(C)OC(=O)C2(C(=O)O1)[C@@H](c1ccco1)CC(=O)C[C@H]2c1ccco1 | > 111
